How the values were obtained:
[1] = system: MT4; experiment: 50% cell death in uninfected MT-4 cells was determined using MTS cytoprotection assay; format: functional; settings: Homo sapiens, in the assay text read “MTT cytoprotection assay” for “MTS cytoprotection assay”
Summary of the method: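 MT-4 cells at 6 × 10^5 cells/mL, infected with HIV-1 IIIB or HIV-2 ROD at 100–300 CCID50, or mock-infected. Serial 5-fold compound dilutions, triplicate wells. After 5 days, viability read by MTT reduction at 540 and 690 nm, median OD of three wells. CC50 is 50% drop in OD540 of mock-infected cells; EC50 is 50% protection from viral cytopathic effect.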

[2] = In vitro inhibition of cytopathic effect was determined against HIV-1 IIIB in MT-4 cells using MTT cytoprotection assay; settings: MT4
[3] = In vitro inhibition of cytopathic effect was determined against HIV-1 RF in CEM-SS cells using MTS cytoprotection assay; format: functional, cell-based
Summary of the method: (§1)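 CEM-SS cells from exponential culture, 5 × 10^3 per well, mixed with pretitered HIV-1 RF and serially diluted compound. Incubated 6 days at 37 °C, 5% CO2. MTS added, colour developed overnight at 37 °C, read at 490 nm, expressed as percent of uninfected drug-free control. EC50 is 50% protection from cytopathic effect; CC50 is 50% death of uninfected cells. Triplicates on each of two sister plates, plate values averaged.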

[4] = system: CEM-SS; experiment: 50% cell death in uninfected CEM-SS cells was determined using MTS cytoprotection assay; format: functional; settings: Homo sapiens; summary of the method: as §1
[5] = system: MT4; experiment: In vitro inhibition of cytopathic effect was determined against HIV-1 IIIB in MT-4 cells using MTT cytoprotection assay; settings: Homo sapiens

What does the source list for `CC(C)CCCC(C)[C@H]1CC[C@H]2[C@@H]3CCC4C[C@@H](CCC=C(c5cc(Cl)c(OCc6ccc(-c7cccc(C(=O)O)c7)cc6)c(C(=O)O)c5)c5cc(Cl)c(OCc6ccc(-c7cccc(C(=O)O)c7)cc6)c(C(=O)O)c5)CC[C@]4(C)[C@H]3CC[C@]12C` (some centres undefined)?
CC50 [1]: 79 µM; EC50 [2]: 12 µM; EC50 [3]: 6.1 µM

For `CC(C)CCCC(C)[C@H]1CC[C@H]2[C@@H]3CCC4C[C@@H](CCC=C(c5cc(Cl)c(O)c(C(=O)N[C@@H](Cc6ccccc6)C(=O)O)c5)c5cc(Cl)c(O)c(C(=O)N[C@@H](Cc6ccccc6)C(=O)O)c5)CC[C@]4(C)[C@H]3CC[C@]12C` (some centres undefined), which CC50 [1] is on record?
The CC50 was 62 µM.

And the CC50 [4]?
Its CC50 is > 200 µM.

What about the EC50 [2] of the same molecule?
The EC50 was > 62 µM.

What about the EC50 [3] of the same molecule?
The EC50 was > 200 µM.

For `COc1c(Cl)cc(Cc2cc(C(=CCC[C@H]3CC[C@@]4(C)C(CC[C@H]5[C@@H]6CC[C@H](C(C)CCCC(C)C)[C@@]6(C)CC[C@@H]54)C3)c3cc(Cc4cc(Cl)c(OC)c(C(=O)O)c4)c(OC)c(C(=O)O)c3)cc(C(=O)O)c2OC)cc1C(=O)O` (some centres undefined), which CC50 [1] is on record?
The CC50 was 41 µM.

And the CC50 [4]?
The CC50 was 50 µM.

And the EC50 [2]?
The EC50 was 12.5 µM.

And the EC50 [3]?
The EC50 was 2.9 µM.

For `CC(C)CCCC(C)[C@H]1CC[C@H]2[C@@H]3CCC4C[C@@H](CCC=C(c5cc(Cl)c(O)c(C(=O)N[C@@H](CCC(=O)O)C(=O)O)c5)c5cc(Cl)c(O)c(C(=O)N[C@@H](CCC(=O)O)C(=O)O)c5)CC[C@]4(C)[C@H]3CC[C@]12C` (some centres undefined), which CC50 [1] is on record?
The CC50 was > 125 µM.

And the CC50 [4]?
Its CC50 is 82 µM.

And the EC50 [2]?
The EC50 was 8.9 µM.

What does the source list for `CC(C)CCCC(C)[C@H]1CC[C@H]2[C@@H]3CCC4C[C@@H](CCCC(c5cc(Cl)c(O)c(C(=O)NCC(=O)O)c5)c5cc(Cl)c(O)c(C(=O)NCC(=O)O)c5)CC[C@]4(C)[C@H]3CC[C@]12C` (some centres undefined)?
CC50 [1]: > 125 µM; CC50 [4]: > 200 µM; EC50 [2]: 39.4 µM

With `CC(C)CCCC(C)[C@H]1CC[C@H]2[C@@H]3CCC4C[C@@H](CCC=C(c5cc(Cl)c(O)c(C(=O)NCC(=O)OC(C)(C)C)c5)c5cc(Cl)c(O)c(C(=O)NCC(=O)OC(C)(C)C)c5)CC[C@]4(C)[C@H]3CC[C@]12C` (some centres undefined) as the molecule, how does the CC50 [1] read?
Its CC50 is > 125 µM.

And the CC50 [4]?
Its CC50 is > 125 µM.

What about the EC50 [2] of the same molecule?
Its EC50 is > 125 µM.

For `CC(C)CCCC(C)[C@H]1CC[C@H]2[C@@H]3CCC4C[C@@H](CCC=C(c5cc(Cl)c(OCc6ccc(C(=O)O)cc6)c(C(=O)O)c5)c5cc(Cl)c(OCc6ccc(C(=O)O)cc6)c(C(=O)O)c5)CC[C@]4(C)[C@H]3CC[C@]12C` (some centres undefined), which CC50 [1] is on record?
The CC50 was 89 µM.

And the EC50 [3]?
Its EC50 is 0.5 µM.

Which EC50 [2] does the source give for `CC(C)CCCC(C)[C@H]1CC[C@H]2[C@@H]3CCC4C[C@@H](CCC=C(c5cc(Cl)c(OCc6ccccc6C(=O)O)c(C(=O)O)c5)c5cc(Cl)c(OCc6ccccc6C(=O)O)c(C(=O)O)c5)CC[C@]4(C)[C@H]3CC[C@]12C` (some centres undefined) here?
Its EC50 is > 37 µM.

And the EC50 [3]?
Its EC50 is 39.8 µM.

What does the source list for `CC(C)CCCC(C)[C@H]1CC[C@H]2[C@@H]3CCC4C[C@@H](CCC=C(c5cc(Cl)c(OCc6ccc(CC(=O)O)cc6)c(C(=O)O)c5)c5cc(Cl)c(OCc6ccc(CC(=O)O)cc6)c(C(=O)O)c5)CC[C@]4(C)[C@H]3CC[C@]12C` (some centres undefined)?
EC50 [2]: 4.1 µM; EC50 [3]: 1.8 µM

Which results are given for `CC(C)CCCC(C)[C@H]1CC[C@H]2[C@@H]3CCC4C[C@@H](CCCC(c5cc(Cl)c(O)c(C(=O)N[C@@H](CCC(=O)O)C(=O)O)c5)c5cc(Cl)c(O)c(C(=O)N[C@@H](CCC(=O)O)C(=O)O)c5)CC[C@]4(C)[C@H]3CC[C@]12C` (some centres undefined)?
CC50 [1]: > 125 µM; CC50 [4]: 34 µM; EC50 [2]: 10.3 µM

Which EC50 [2] does the source give for `CC(C)CCCC(C)[C@H]1CC[C@H]2[C@@H]3CCC4C[C@@H](CCC=C(c5cc(Cl)c(OCc6ccc(-c7ccccc7C(=O)O)cc6)c(C(=O)O)c5)c5cc(Cl)c(OCc6ccc(-c7ccccc7C(=O)O)cc6)c(C(=O)O)c5)CC[C@]4(C)[C@H]3CC[C@]12C` (some centres undefined) here?
Its EC50 is 10.1 µM.

What about the EC50 [3] of the same molecule?
The EC50 was 5.2 µM.

What does the source list for `CC(C)CCCC(C)[C@H]1CC[C@H]2[C@@H]3CCC4C[C@@H](CCC=C(c5cc(Cl)c(O)c(C(=O)N[C@@H](CC(=O)O)C(=O)O)c5)c5cc(Cl)c(O)c(C(=O)N[C@@H](CC(=O)O)C(=O)O)c5)CC[C@]4(C)[C@H]3CC[C@]12C` (some centres undefined)?
CC50 [1]: > 125 µM; CC50 [4]: 90 µM

For `CC(C)CCCC(C)[C@H]1CC[C@H]2[C@@H]3CCC4C[C@@H](CCC=C(c5cc(Cl)c(O)c(C(=O)NCCC(=O)O)c5)c5cc(Cl)c(O)c(C(=O)NCCC(=O)O)c5)CC[C@]4(C)[C@H]3CC[C@]12C` (some centres undefined), which CC50 [1] is on record?
Its CC50 is > 125 µM.

What about the CC50 [4] of the same molecule?
Its CC50 is > 200 µM.

And the EC50 [2]?
The EC50 was 73.8 µM.

For `CC(C)CCCC(C)[C@H]1CC[C@H]2[C@@H]3CCC4C[C@@H](CCC=C(c5cc(Cl)c(O)c(C(=O)O)c5)c5cc(Cl)c(O)c(C(=O)O)c5)CC[C@]4(C)[C@H]3CC[C@]12C` (some centres undefined), which CC50 [1] is on record?
Its CC50 is > 125 µM.

What about the EC50 [2] of the same molecule?
Its EC50 is 3 µM.

What about the EC50 [3] of the same molecule?
Its EC50 is 5.1 µM.

Which CC50 [1] does the source give for `CC(C)CCCC(C)[C@H]1CC[C@H]2[C@@H]3CCC4C[C@@H](CCC=C(c5cc(Cl)c(O)c(C(=O)N[C@@H](CC(C)C)C(=O)O)c5)c5cc(Cl)c(O)c(C(=O)N[C@@H](CC(C)C)C(=O)O)c5)CC[C@]4(C)[C@H]3CC[C@]12C` (some centres undefined) here?
Its CC50 is > 125 µM.

What about the CC50 [4] of the same molecule?
The CC50 was > 200 µM.

What about the EC50 [2] of the same molecule?
The EC50 was 63.4 µM.

And the EC50 [3]?
The EC50 was 40 µM.

For `CC(C)CCCC(C)[C@H]1CC[C@H]2[C@@H]3CCC4C[C@@H](CCC=C(c5cc(Cl)c(O)c(C(=O)NCC(=O)O)c5)c5cc(Cl)c(O)c(C(=O)NCC(=O)O)c5)CC[C@]4(C)[C@H]3CC[C@]12C` (some centres undefined), which CC50 [1] is on record?
The CC50 was > 125 µM.

What about the CC50 [4] of the same molecule?
Its CC50 is > 200 µM.

And the EC50 [5]?
The EC50 was 57.6 µM.

What about the EC50 [3] of the same molecule?
Its EC50 is 3.4 µM.

With `CC(C)CCCC(C)[C@H]1CC[C@H]2[C@@H]3CCC4C[C@@H](CCCC(c5cc(Cl)c(OCc6ccc(C(=O)O)cc6)c(C(=O)O)c5)c5cc(Cl)c(OCc6ccc(C(=O)O)cc6)c(C(=O)O)c5)CC[C@]4(C)[C@H]3CC[C@]12C` (some centres undefined) as the molecule, how does the CC50 [1] read?
Its CC50 is > 125 µM.

And the CC50 [4]?
The CC50 was > 200 µM.

And the EC50 [2]?
The EC50 was 5.1 µM.

What about the EC50 [3] of the same molecule?
Its EC50 is 4.8 µM.

What does the source list for `CC(C)CCCC(C)[C@H]1CC[C@H]2[C@@H]3CCC4C[C@@H](CCC=C(c5cc(Cl)c(OCc6ccc(-c7ccc(C(=O)O)cc7)cc6)c(C(=O)O)c5)c5cc(Cl)c(OCc6ccc(-c7ccc(C(=O)O)cc7)cc6)c(C(=O)O)c5)CC[C@]4(C)[C@H]3CC[C@]12C` (some centres undefined)?
CC50 [1]: 100 µM; EC50 [2]: > 100 µM; EC50 [3]: > 100 µM

For `CC(C)CCCC(C)[C@H]1CC[C@H]2[C@@H]3CCC4C[C@@H](CCC=C(c5cc(Cl)c(OCc6cccc(C(=O)O)c6)c(C(=O)O)c5)c5cc(Cl)c(OCc6cccc(C(=O)O)c6)c(C(=O)O)c5)CC[C@]4(C)[C@H]3CC[C@]12C` (some centres undefined), which CC50 [1] is on record?
Its CC50 is 76 µM.

For `COc1ccc(C(=O)Nc2cc(C(=CCC[C@H]3CC[C@@]4(C)C(CC[C@H]5[C@@H]6CC[C@H](C(C)CCCC(C)C)[C@@]6(C)CC[C@@H]54)C3)c3cc(NC(=O)c4ccc(OC)c(C(=O)O)c4)c(OC)c(C(=O)O)c3)cc(C(=O)O)c2OC)cc1C(=O)O` (some centres undefined), which CC50 [1] is on record?
Its CC50 is 81 µM.

What about the CC50 [4] of the same molecule?
Its CC50 is 47 µM.

And the EC50 [2]?
The EC50 was 8.4 µM.

What about the EC50 [3] of the same molecule?
The EC50 was 28.6 µM.
